{"data": "Measured values of several laboratories", "target": "Serine/threonine-protein kinase PAK 5 (PAK5, Homo sapiens, UniProt Q9P286)", "note": "Protocols differ between the studies behind these lines."}
{"Structure (SMILES)": "CC1CCCN1c1nccc(-c2cnn3ncccc23)n1 (centres unmarked)", "test": "binding", "conditions": "1 µM", "remaining binding [%]": 70}
{"Structure (SMILES)": "CNCc1ccccc1-c1csc([C@H](C)Nc2nc(C)nc3cc(OC)c(OC)cc23)c1", "test": "cell-free assay, competition with immobilised ligand", "conditions": "1 µM", "remaining binding [%]": 100}
{"Structure (SMILES)": "CCN1CCN(Cc2ccc(C(=O)Nc3ccc(C)c(Oc4ccc5c(c4)CC(=O)N5)c3)cc2C(F)(F)F)CC1", "test": "binding, competition with immobilised ligand", "conditions": "1 µM", "remaining binding [%]": 86}
{"Structure (SMILES)": "O=C(c1ccc(Nc2nccc(-c3cc4ccccc4s3)n2)cc1)N1CCC(N2CCCC2)CC1", "test": "binding, competition with immobilised ligand", "conditions": "1 µM", "remaining binding [%]": 79}
{"Structure (SMILES)": "C[C@@]1(Cc2ccc(C#N)cc2)C(=O)N(c2cc(Cl)cc(Cl)c2)c2ncc(C(=O)NC3(c4nc(C5CCC5)no4)CC3)n21", "test": "cell-free assay, competition with immobilised ligand", "conditions": "1 µM", "remaining binding [%]": 100}
{"Structure (SMILES)": "O=C(NCC1CCOCC1)c1n[nH]cc1NC(=O)c1c(F)cccc1F", "test": "binding, competition with immobilised ligand", "conditions": "1 µM", "remaining binding [%]": 79}
{"Structure (SMILES)": "FC(F)(F)Oc1cccc(-c2cnc3ccc(-c4ccncc4)nn23)c1", "test": "cell-free assay, competition with immobilised ligand", "conditions": "5 µM", "remaining binding [%]": 43}
{"Structure (SMILES)": "COc1ccc2c(c1)O[C@H](c1ccc(OC)c(OC)c1)C[C@@H]2NC(=O)C1(c2ccc3c(c2)OC(F)(F)O3)CC1", "test": "cell-free assay, competition with immobilised ligand", "conditions": "1 µM", "remaining binding [%]": 100}
{"Structure (SMILES)": "O=C(NCCCN1CCOCC1)c1ccc(Nc2ncc(Cl)c(-c3ccc(Cl)s3)n2)cc1", "test": "binding, competition with immobilised ligand", "conditions": "1 µM", "remaining binding [%]": 73}
{"Structure (SMILES)": "CNC(=O)[C@@H]1CC[C@@H](n2c(-c3ccc4cnccc4c3)nc3ccc(C(=O)NCc4cccc(C(N)=O)c4)cc32)C1", "test": "binding, competition with immobilised ligand", "conditions": "1 µM", "remaining binding [%]": 100}
{"Structure (SMILES)": "CN(c1nccc(-c2cnn3ncccc23)n1)C1CC1", "test": "binding", "conditions": "1 µM", "remaining binding [%]": 100}
{"Structure (SMILES)": "COc1cnc(Nc2cccc(S(N)(=O)=O)c2)nc1N1CCN(c2ccccc2)CC1", "test": "binding, competition with immobilised ligand", "conditions": "1 µM", "remaining binding [%]": 69}
{"Structure (SMILES)": "N[C@@H]1CCN(c2nccc(-c3cnn4ncccc34)n2)C1", "test": "binding", "conditions": "1 µM", "remaining binding [%]": 78}
{"Structure (SMILES)": "CO[C@H]1CC[C@H](CNc2ccc(S(=O)(=O)NC(=O)c3ccc(N4CCN(CC5=C(c6ccc(Cl)cc6)CC(C)(C)CC5)CC4)cc3Oc3cnc4[nH]ccc4c3)cc2[N+](=O)[O-])CC1", "test": "cell-free assay, competition with immobilised ligand", "conditions": "1 µM", "remaining binding [%]": 99}
{"Structure (SMILES)": "CN(C)c1ncc(F)c(-c2cnn3ncccc23)n1", "test": "binding", "conditions": "1 µM", "remaining binding [%]": 76}
{"Structure (SMILES)": "Cc1cnc(Nc2ccc(C(=O)N3CCC(N4CCCC4)CC3)cc2)nc1-c1cc2ccccc2s1", "test": "binding, competition with immobilised ligand", "conditions": "1 µM", "remaining binding [%]": 68}
{"Structure (SMILES)": "CN(C)c1ncnc(-c2ccc3nc(Nc4cc(CN5CCN(C(=O)CC(F)(F)F)CC5)ccn4)[nH]c3c2)c1Cl", "test": "cell-free assay, competition with immobilised ligand", "conditions": "1 µM", "remaining binding [%]": 85}
{"Structure (SMILES)": "c1cnn2ncc(-c3ccnc(N4CCC45COC5)n3)c2c1", "test": "binding", "conditions": "1 µM", "remaining binding [%]": 85}
{"Structure (SMILES)": "O=C(NCCCC1CCCCC1)c1ccc(CNC(=O)c2cnn(-c3ccccc3)c2C(F)(F)F)cc1", "test": "cell-free assay, competition with immobilised ligand", "conditions": "0.1 µM", "remaining binding [%]": 100}
{"Structure (SMILES)": "COc1ccnn2ncc(-c3ccnc(N(C)C)n3)c12", "test": "binding", "conditions": "1 µM", "remaining binding [%]": 94}
